Two compounds from ChEMBL document CHEMBL1150763, “Discovery of imidazo[1,5-c]imidazol-3-ones: weakly basic, orally active factor Xa inhibitors” (J Med Chem, 2008) can be followed below.

Series [1] in a line: Mean residence time in Sprague-Dawley rat in fed state at 3 mg/kg, po. The class given is ADME, organism-based. As to conditions: in vivo. On the set-up: dose 3 mg/kg, route oral. Summed up:
(§1)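 Male animals (SD rats 8 weeks old or cynomolgus monkeys, n = 3), fasted or fed, given 3 mg/kg orally as 0.5% methylcellulose suspension. Blood at 15, 30 min and 1, 2, 4, 8, 24 h (rat tail vein, monkey femoral vein); plasma deproteinized with acetonitrile, diluted in pH 3.0 ammonium formate, analysed by LC/MS/MS in positive ion mode.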

Series [2] can be described thus: Total clearance in Sprague-Dawley rat in fed state at 0.3 mg, iv. The class given is ADME, organism-based. As to conditions: in vivo. Summed up: (§2)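 Male SD rats (8 weeks old) or cynomolgus monkeys, n = 3, given 0.3 mg/kg intravenously in DMA/PEG400. Blood sampled at 5, 10, 15, 30 min and 1, 2, 4, 8, 24 h (rat tail vein, monkey femoral vein); acetonitrile-deproteinized plasma diluted in pH 3.0 ammonium formate and quantified by LC/MS/MS.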

Series [3] in a line: Mean residence time in cynomolgus monkey in fasted state at 3 mg/kg, po. Particulars: in vivo. On the set-up: dose 3 mg/kg, route oral. In kind it is ADME, organism-based, Macaca fascicularis. Summed up: as §1
Series [4] can be described thus: AUC (0 to 24 hrs) in cynomolgus monkey in fasted state at 3 mg/kg, po. The class given is ADME, organism-based, Macaca fascicularis. On the set-up: time < 24 hr, dose 3 mg/kg, route oral. As to conditions: plasma. The essentials: (§3)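 Male cynomolgus monkeys, n = 3, fasted or fed; single dose iv 0.3 mg/kg (DMA/PEG400) or po 3 mg/kg (0.5% methylcellulose suspension). Femoral-vein blood sampled 5 min–24 h after iv, 15 min–24 h after oral. Plasma deproteinized with acetonitrile, supernatant diluted in 0.01 mol/L HCO₂NH₄ pH 3.0, drug measured by LC/MS/MS.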

The nature of series [5]: Volume of distribution in steady state in Sprague-Dawley rat in fed state at 0.3 mg, iv. In kind it is ADME, organism-based. As to conditions: in vivo, read-out: Vdss. The essentials: as §2
Series [6] in a line: Bioavailability in cynomolgus monkey in fed state at 3 mg/kg, po. The class given is ADME, organism-based, Macaca fascicularis. As to conditions: in vivo. The essentials:
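Male cynomolgus monkeys, fed, given 3 mg/kg orally as 0.5% methylcellulose suspension and 0.3 mg/kg iv in DMA/PEG400 (n = 3); femoral vein plasma sampled to 24 h, deproteinized with acetonitrile and quantified by LC/MS/MS.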

Series [7] can be described thus: Tmax in cynomolgus monkey in fasted state at 3 mg/kg, po. In kind it is ADME, organism-based, Macaca fascicularis. On the set-up: dose 3 mg/kg, route oral. Particulars: in vivo. The essentials: as §1
Series [8] can be described thus: Mean residence time in cynomolgus monkey in fed state at 0.3 mg, iv. The class given is ADME, organism-based, Macaca fascicularis. Particulars: in vivo. The essentials:
as §2

The nature of a further series: physchem. Particulars: buffer, pH 7.4.
The nature of series [9]: Tmax in cynomolgus monkey in fed state at 3 mg/kg, po. The class given is ADME, organism-based, Macaca fascicularis. On the set-up: dose 3 mg/kg, route oral. Particulars: in vivo. The essentials: as §1
Series [10] can be described thus: Bioavailability in Sprague-Dawley rat in fed state at 3 mg/kg, po. In kind it is ADME, organism-based. As to conditions: in vivo. The essentials: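 Male SD (IGS) rats, 8 weeks old, n = 3, fed or fasted. Dosed iv at 0.3 mg/kg in DMA/PEG400 and po at 3 mg/kg as a 0.5% methylcellulose suspension. Tail-vein blood taken at 15, 30 min and 1, 2, 4, 8, 24 h after oral dosing (iv adds 5 and 10 min). Plasma deproteinized with acetonitrile and assayed by LC/MS/MS.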

Series [11] can be described thus: Basicity, pKa by titration method. In kind it is physicochemical.
A further series has as its target Prothrombin (Homo sapiens, UniProt P00734). The experiment in a line: Inhibition of thrombin.
A short description of series [12]: AUC (0 to 24 hrs) in Sprague-Dawley rat in fed state at 0.3 mg, iv. Particulars: plasma. The class given is ADME, organism-based. On the set-up: time < 24 hr, dose 0.3 mg, route intravenous. The essentials: (§4)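 Male SD (IGS) rats, 8 weeks old, n = 3, fasted or fed; dosed iv at 0.3 mg/kg in DMA/PEG400 or orally at 3 mg/kg as 0.5% methylcellulose suspension. Tail-vein blood drawn 5 min–24 h (iv) or 15 min–24 h (po). Plasma deproteinized with acetonitrile, diluted in 0.01 mol/L HCO₂NH₄ pH 3.0, and quantified by LC/MS/MS in positive ion mode.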

A short description of series [13]: AUC (0 to 24 hrs) in Sprague-Dawley rat in fed state at 3 mg/kg, po. In kind it is ADME, organism-based. On the set-up: time < 24 hr, dose 3 mg/kg, route oral. As to conditions: plasma. Summed up: as §4
A short description of series [14]: Cmax in Sprague-Dawley rat in fasted state at 3 mg/kg, po. As to conditions: in vivo. In kind it is ADME, organism-based. On the set-up: dose 3 mg/kg, route oral. Summed up: as §1
Series [15] can be described thus: Cmax in Sprague-Dawley rat in fed state at 3 mg/kg, po. The class given is ADME, organism-based. On the set-up: dose 3 mg/kg, route oral. As to conditions: in vivo. The essentials: as §1
Series [16] is described as follows: Volume of distribution in steady state in cynomolgus monkey in fed state at 0.3 mg, iv. As to conditions: in vivo, read-out: Vdss. The class given is ADME, organism-based, Macaca fascicularis. Summed up:
as §2

Series [17] concerns Plasma. The experiment in a line: Anticoagulant potency in mouse plasma assessed as concentration required to double the time to clot formation by PT assay. In kind it is functional.
A short description of series [18]: AUC (0 to 24 hrs) in cynomolgus monkey in fed state at 0.3 mg, iv. In kind it is ADME, organism-based, Macaca fascicularis. As to conditions: plasma. On the set-up: dose 0.3 mg, time < 24 hr, route intravenous. The essentials:
as §3

Series [19] is described as follows: Tmax in Sprague-Dawley rat in fed state at 3 mg/kg, po. The class given is ADME, organism-based. Particulars: in vivo. On the set-up: dose 3 mg/kg, route oral. The essentials:
as §1

In series [20] the target is Tissue-type plasminogen activator (Homo sapiens, UniProt P00750). Nature of the series: Inhibition of tPA.
Chain of Tissue-type plasminogen activator (P00750 whole entry): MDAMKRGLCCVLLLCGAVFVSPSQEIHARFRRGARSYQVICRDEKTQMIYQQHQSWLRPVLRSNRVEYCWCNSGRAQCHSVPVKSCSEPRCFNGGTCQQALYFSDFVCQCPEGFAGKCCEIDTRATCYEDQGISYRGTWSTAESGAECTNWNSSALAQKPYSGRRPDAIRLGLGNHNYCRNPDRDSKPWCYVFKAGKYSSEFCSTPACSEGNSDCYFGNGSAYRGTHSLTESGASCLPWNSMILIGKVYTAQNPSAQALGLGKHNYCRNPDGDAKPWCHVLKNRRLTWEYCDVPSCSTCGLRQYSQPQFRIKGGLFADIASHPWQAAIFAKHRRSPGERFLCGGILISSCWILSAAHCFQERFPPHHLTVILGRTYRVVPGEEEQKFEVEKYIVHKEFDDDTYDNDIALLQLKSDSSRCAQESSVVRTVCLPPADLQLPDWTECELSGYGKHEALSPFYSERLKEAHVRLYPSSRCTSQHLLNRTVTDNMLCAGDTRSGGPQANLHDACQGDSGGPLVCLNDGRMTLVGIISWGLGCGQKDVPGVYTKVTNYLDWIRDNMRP
The nature of series [21]: Cmax in cynomolgus monkey in fed state at 3 mg/kg, po. In kind it is ADME, organism-based, Macaca fascicularis. On the set-up: dose 3 mg/kg, route oral. As to conditions: in vivo. Summed up: as §1
A short description of series [22]: Tmax in Sprague-Dawley rat in fasted state at 3 mg/kg, po. In kind it is ADME, organism-based. On the set-up: dose 3 mg/kg, route oral. As to conditions: in vivo. The essentials:
as §1

The nature of series [23]: Mean residence time in Sprague-Dawley rat in fasted state at 3 mg/kg, po. On the set-up: dose 3 mg/kg, route oral. As to conditions: in vivo. In kind it is ADME, organism-based. The essentials: as §1
Series [24] in a line: Total clearance in cynomolgus monkey in fed state at 0.3 mg, iv. The class given is ADME, organism-based, Macaca fascicularis. Particulars: in vivo. The essentials: as §2
Series [25] in a line: Mean residence time in cynomolgus monkey in fed state at 3 mg/kg, po. As to conditions: in vivo. On the set-up: dose 3 mg/kg, route oral. In kind it is ADME, organism-based, Macaca fascicularis. The essentials:
as §1

The next series has as its target CYP3A4 (Homo sapiens, UniProt P08684). The experiment in a line: Inhibition of CYP3A4 expressed in human B-lymphoblastoid cells at 10 uM. The class given is ADME, cell-based. Summed up: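 Recombinant CYP3A4 (10 nM, from CYP3A4-expressing human B-lymphoblastoid cells) incubated with 100 µM testosterone and 10 µM test compound for 30 min at 37 °C; 6β-hydroxytestosterone formation quantified by HPLC-UV.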

Series [26] can be described thus: Cmin in Sprague-Dawley rat in fed state at 0.3 mg, iv after 5 mins. In kind it is ADME, organism-based. Particulars: in vivo, read-out: Cmin. Summed up:
as §2

The nature of series [27]: Cmin in cynomolgus monkey in fed state at 0.3 mg, iv after 5 mins. The class given is ADME, organism-based, Macaca fascicularis. As to conditions: in vivo, read-out: Cmin. The essentials:
as §2

In the next series the target is Plasminogen (Homo sapiens, UniProt P00747). Nature of the series: Inhibition of plasmin.
Chain of Plasminogen (P00747 97-580 limits assumed): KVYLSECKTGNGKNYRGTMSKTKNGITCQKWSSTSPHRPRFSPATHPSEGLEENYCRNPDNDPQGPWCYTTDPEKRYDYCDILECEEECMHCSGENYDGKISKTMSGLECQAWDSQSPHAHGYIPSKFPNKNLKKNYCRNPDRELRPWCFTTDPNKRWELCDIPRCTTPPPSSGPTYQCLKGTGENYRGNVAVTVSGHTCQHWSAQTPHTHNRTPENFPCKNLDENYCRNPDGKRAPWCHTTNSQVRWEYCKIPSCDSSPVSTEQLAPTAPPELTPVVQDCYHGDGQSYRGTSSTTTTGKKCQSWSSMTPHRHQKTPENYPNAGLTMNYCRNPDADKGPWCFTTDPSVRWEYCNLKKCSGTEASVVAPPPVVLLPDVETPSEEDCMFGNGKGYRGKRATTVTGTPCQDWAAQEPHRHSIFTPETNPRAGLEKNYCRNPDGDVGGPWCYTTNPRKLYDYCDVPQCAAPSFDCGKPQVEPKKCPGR
Chain of Plasminogen (P00747 581-810 limits assumed): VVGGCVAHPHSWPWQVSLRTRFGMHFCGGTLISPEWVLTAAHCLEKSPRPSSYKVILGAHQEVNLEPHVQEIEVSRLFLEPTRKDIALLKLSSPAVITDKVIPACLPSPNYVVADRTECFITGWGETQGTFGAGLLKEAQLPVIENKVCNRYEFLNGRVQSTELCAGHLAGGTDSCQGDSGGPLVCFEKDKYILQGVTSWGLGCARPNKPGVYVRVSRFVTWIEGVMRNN
Series [28] is described as follows: AUC (0 to 24 hrs) in cynomolgus monkey in fed state at 3 mg/kg, po. As to conditions: plasma. In kind it is ADME, organism-based, Macaca fascicularis. On the set-up: time < 24 hr, dose 3 mg/kg, route oral. Summed up: as §3
The test system of series [29] is Rattus norvegicus. The experiment in a line: Effect on bleeding time in Sprague-Dawley rat at 30 mg/kg, po. The class given is functional. The essentials:
(§5)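 Male Sprague-Dawley rats (7 weeks old) dosed orally 30 min beforehand, then anaesthetized with pentobarbital; tail transected 2-3 mm from tip, blood blotted every 30 s until bleeding stopped or 30 min elapsed; mean ± SEM, n = 6.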

Series [30] can be described thus: Cmax in cynomolgus monkey in fasted state at 3 mg/kg, po. In kind it is ADME, organism-based, Macaca fascicularis. On the set-up: dose 3 mg/kg, route oral. Particulars: in vivo. Summed up:
as §1

Series [31] relates to Plasma. Nature of the series: Anticoagulant potency in human plasma assessed as concentration required to double the time to clot formation by PT assay. In kind it is functional. Summed up:
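Human normal plasma mixed with compound dilutions in DMSO (1.5 µL into 48.5 µL), preincubated 4 min at 37 °C, clotting started with thromboplastin and timed on an automatic coagulometer. Prolongation relative to DMSO; concentration doubling clotting time derived by least-squares regression; mean of duplicates.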

Series [32] can be described thus: AUC (0 to 24 hrs) in Sprague-Dawley rat in fasted state at 3 mg/kg, po. The class given is ADME, organism-based. On the set-up: time < 24 hr, dose 3 mg/kg, route oral. Particulars: plasma. Summed up:
as §4

A short description of series [33]: Inhibition of trypsin.
Series [34] deals with Rattus norvegicus. Nature of the series: Effect on bleeding time in Sprague-Dawley rat at 100 mg/kg, po. The class given is functional. Summed up: as §5
Series [35] can be described thus: Mean residence time in Sprague-Dawley rat in fed state at 0.3 mg, iv. In kind it is ADME, organism-based. Particulars: in vivo. The essentials: as §2
The subject of series [36] is Rattus norvegicus. Nature of the series: Effect on bleeding time in Sprague-Dawley rat at 1 mg/kg, po. The class given is functional. Summed up: (§6)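 Male Sprague-Dawley rats (7 weeks old) dosed orally 18 h before measurement, then anesthetized with sodium pentobarbital. Tail transected 2-3 mm from the tip; blood blotted with filter paper every 30 s until bleeding stopped or 30 min elapsed. Bleeding time given as mean ± SEM, n = 6, compared with a vehicle group by one-tailed Shirley-Williams' test.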

In series [37] the test system is Rattus norvegicus. The experiment in a line: Effect on bleeding time in Sprague-Dawley rat at 0.3 mg/kg, po. The class given is functional. The essentials: as §6

Structures are written as SMILES.

Chain of CYP3A4 (P08684 whole entry): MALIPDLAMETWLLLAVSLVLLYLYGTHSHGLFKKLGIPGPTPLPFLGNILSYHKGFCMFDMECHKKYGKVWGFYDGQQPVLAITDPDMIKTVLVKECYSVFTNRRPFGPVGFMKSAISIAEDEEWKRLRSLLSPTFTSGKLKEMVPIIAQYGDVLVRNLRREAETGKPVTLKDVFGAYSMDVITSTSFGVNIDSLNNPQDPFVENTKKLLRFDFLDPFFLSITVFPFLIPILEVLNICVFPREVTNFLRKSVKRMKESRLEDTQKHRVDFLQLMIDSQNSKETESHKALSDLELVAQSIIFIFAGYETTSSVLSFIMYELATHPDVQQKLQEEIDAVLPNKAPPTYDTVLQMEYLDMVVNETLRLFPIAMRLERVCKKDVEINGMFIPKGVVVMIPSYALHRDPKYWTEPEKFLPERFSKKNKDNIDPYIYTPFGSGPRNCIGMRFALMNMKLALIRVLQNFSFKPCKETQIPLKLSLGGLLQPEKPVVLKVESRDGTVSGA

Take `Cc1ncc2n1C(=O)N(C1CCN(C(=O)CCS(=O)(=O)c3ccc4cc(Cl)ccc4c3)CC1)C2`: the MRT in [1] was determined as 3.6 h; in series [3], 1.6 h; in series [8] it was 1 h; in series [23], 1.5 h; in [25], 7 h; in series [35], 0.7 h. Moreover, the clearance in [2] is 20.8 mL/min/kg; in series [24] it was 9.02 mL/min/kg. The AUC(0-t) at 24 h worked out at 2120 ng·h/mL in series [4]; 245 ng·h/mL in series [12]; 597 ng·h/mL in series [13]; 565 ng·h/mL in [18]; 2590 ng·h/mL in series [28]; 417 ng·h/mL in series [32]. The Vd turned out to be 0.888 L/kg in [5] and 0.556 L/kg in [16]. Besides, the bioavailability stood at 46% in series [6] and 24% in series [10]. Besides, the time to peak (Tmax) was determined as 0.8 h in [7], 2.3 h in [9], 1.2 h in series [19] and 0.3 h in [22]. Further, the pH-dependent lipophilicity (logD) in the series “physchem” stood at 2.3. The pKa in series [11] turned out to be 5. Moreover, the Ki on Prothrombin was 6.2 µM; in [20], above 60 µM; at Plasminogen, above 60 µM; in series [33], above 60 µM. Besides, the Cmax was found to be 570 ng/mL in [14], 145 ng/mL in series [15], 269 ng/mL in [21] and 1200 ng/mL in series [30]. For the same compound, the Activity stood at 2 µM with Plasma [17] and 1 µM in the series on Plasma [31]. The compound further gave an inhibition at 10 µM on CYP3A4 of 23%. Besides, the concentration at 5 min in [26] came out at 291 ng/mL; in [27], 612 ng/mL. Further, the Time with Rattus norvegicus [29] is 490 s; in the series on Rattus norvegicus [34], 1040 s.

Regarding `CC(=O)CC(c1ccccc1)c1c(O)c2ccccc2oc1=O` (stereo unspecified) [WARFARIN], the Time in the series on Rattus norvegicus [36] came to 1590 s; in the series on Rattus norvegicus [37] it was 445 s.
